Our source for the inhibition, IC50 and Selectivity values is ChEMBL document CHEMBL1129944, “[[(Arylpiperazinyl)alkyl]thio]thieno[2,3-d]pyrimidinone derivatives as high-affinity, selective 5-HT1A receptor ligands” (J Med Chem, 1997).

Assay [1] addresses Adrenergic receptor alpha-1 (Rattus norvegicus) (UniProt P15823+P23944+P43140). Put plainly: Compound at 10E-5 M was tested in vitro for the inhibition of radioligand [3H]-prazosin binding to Alpha-1 adrenergic receptor in rat cortical membrane. In kind it is cell membranes.
Assay [2] addresses T1, 5-hydroxytryptamine receptor 1A (Rattus norvegicus) (UniProt P19327).
T1 sequence (whole entry): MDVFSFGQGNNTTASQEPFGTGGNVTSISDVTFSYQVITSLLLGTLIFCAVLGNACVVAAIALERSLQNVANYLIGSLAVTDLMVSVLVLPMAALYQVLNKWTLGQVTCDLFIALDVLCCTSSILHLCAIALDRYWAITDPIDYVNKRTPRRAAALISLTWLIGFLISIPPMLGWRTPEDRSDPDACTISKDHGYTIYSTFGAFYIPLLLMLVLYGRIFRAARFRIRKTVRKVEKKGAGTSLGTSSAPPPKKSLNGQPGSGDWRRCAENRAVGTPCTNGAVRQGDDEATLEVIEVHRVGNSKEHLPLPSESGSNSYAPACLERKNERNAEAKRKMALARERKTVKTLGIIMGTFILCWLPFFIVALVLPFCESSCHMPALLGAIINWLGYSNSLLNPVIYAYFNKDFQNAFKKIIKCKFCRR
Briefly: Compound at 10E-5 M was tested in vitro for the inhibition of radioligand [3H]8-OH-DPAT binding to 5-hydroxytryptamine 1A receptor in rat hippocampal membrane. In kind it is cell membranes. To be noted: Hippocampus.

The target of assay [3] is T2, Adrenergic receptor alpha-1 (Rattus norvegicus, UniProt P15823+P23944+P43140).
T2 sequence (P15823 whole entry): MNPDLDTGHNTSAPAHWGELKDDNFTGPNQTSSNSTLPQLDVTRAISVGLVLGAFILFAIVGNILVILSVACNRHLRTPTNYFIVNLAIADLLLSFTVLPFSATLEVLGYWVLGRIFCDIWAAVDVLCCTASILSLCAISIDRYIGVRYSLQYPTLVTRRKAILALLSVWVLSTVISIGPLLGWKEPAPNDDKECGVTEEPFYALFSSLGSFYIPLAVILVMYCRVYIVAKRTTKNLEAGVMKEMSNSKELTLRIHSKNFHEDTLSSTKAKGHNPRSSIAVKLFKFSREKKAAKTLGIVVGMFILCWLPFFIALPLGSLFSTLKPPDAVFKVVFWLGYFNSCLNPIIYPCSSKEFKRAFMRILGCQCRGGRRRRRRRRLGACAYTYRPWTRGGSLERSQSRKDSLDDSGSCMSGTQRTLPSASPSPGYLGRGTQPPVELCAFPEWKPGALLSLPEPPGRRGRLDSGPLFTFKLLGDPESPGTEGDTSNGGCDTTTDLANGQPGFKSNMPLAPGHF
T2 sequence (P23944 whole entry): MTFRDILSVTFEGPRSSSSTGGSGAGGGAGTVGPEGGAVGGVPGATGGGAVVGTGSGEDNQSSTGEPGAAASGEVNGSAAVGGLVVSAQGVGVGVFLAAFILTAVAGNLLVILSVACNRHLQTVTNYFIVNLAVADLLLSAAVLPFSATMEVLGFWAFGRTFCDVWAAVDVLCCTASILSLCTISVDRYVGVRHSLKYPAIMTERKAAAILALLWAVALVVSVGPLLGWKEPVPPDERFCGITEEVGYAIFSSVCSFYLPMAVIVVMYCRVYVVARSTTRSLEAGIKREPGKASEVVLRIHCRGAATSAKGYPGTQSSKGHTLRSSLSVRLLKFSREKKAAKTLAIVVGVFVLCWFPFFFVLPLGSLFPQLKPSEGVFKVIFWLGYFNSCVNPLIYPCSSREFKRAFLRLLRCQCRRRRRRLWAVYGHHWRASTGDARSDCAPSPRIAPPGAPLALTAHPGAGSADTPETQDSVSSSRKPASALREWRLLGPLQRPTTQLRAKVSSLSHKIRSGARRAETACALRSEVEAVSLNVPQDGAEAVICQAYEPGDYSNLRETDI
T2 sequence (P43140 whole entry): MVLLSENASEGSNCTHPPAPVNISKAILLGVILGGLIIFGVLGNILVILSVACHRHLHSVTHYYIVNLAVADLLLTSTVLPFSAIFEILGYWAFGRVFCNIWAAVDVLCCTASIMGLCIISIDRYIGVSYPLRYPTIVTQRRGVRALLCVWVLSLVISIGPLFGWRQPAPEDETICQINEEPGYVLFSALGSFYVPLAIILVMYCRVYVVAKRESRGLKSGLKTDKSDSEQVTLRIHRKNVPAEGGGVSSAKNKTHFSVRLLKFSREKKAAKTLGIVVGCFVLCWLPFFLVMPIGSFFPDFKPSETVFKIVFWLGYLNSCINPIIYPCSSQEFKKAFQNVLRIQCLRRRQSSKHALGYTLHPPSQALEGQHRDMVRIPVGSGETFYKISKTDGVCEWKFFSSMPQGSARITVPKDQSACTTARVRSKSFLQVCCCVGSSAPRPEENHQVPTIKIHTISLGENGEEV
Briefly: In vitro inhibitory concentration against radioligand [3H]prazosin binding to alpha-1 adrenergic receptor in rat cortical membrane. In kind it is cell membranes. The method, boiled down: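 Male CRL:CD(SD)BR-COBS rats (~150 g) were decapitated. Cortex was homogenized in 50 mM Tris-HCl pH 7.4, spun at 50000g, given 10 min at 37 °C and washed. Incubation buffer had 0.1% ascorbic acid and 10 μM pargyline. GF/B filtration and scintillation counting; IC50 from dose-inhibition curves.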

In assay [4] the target is Serotonin 1a (5-HT1a) receptor/Adrenergic receptor alpha-1 (Rattus norvegicus) (UniProt P15823+P23944+P43140+P19327). Put plainly: Selectivity for alpha-1-adrenergic receptor to that of 5-HT1A receptor. In kind it is protein assay. The method, boiled down: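 Ratio of IC50 at α1-adrenoceptors ([3H]prazosin, rat cortex) to IC50 at 5-HT1A receptors ([3H]-8-OH-DPAT, rat hippocampus). Each IC50 came from radioligand displacement curves.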

In assay [5] the target is T3, 5-hydroxytryptamine receptor 1A (Rattus norvegicus, UniProt P19327).
T3 sequence (P19327 whole entry): T1 sequence (whole entry)
Briefly: In vitro inhibitory concentration against radioligand [3H]8-OH-DPAT binding to 5-hydroxytryptamine 1A receptor in rat hippocampal membrane. In kind it is cell membranes, Hippocampus. In short, it runs like this:
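Rat hippocampal membranes (male SD rats, ~150 g) were washed in 50 mM Tris-HCl pH 7.4, including 10 min at 37 °C. Incubation buffer contained 4 mM CaCl2 and 10 μM pargyline. Filtered onto GF/B and counted; 50% inhibitory concentration from fitted curves.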

SMILES strings stand for the structures. Bounds are passed on as bounds.

As for `COc1ccc(N2CCN(CCCSc3nc(O)c4c(C)c(C)sc4n3)CC2)cc1`, the inhibition in assay [1] and in assay [2] was below 50% throughout.
In assay [3], `Cc1sc2nc(SCCCN3CCN(c4ncccn4)CC3)nc(O)c2c1C` gave a half-maximal inhibitory concentration (IC50) of 1098 nM. The Selectivity in assay [4] worked out at 5.
As for `Cc1sc2nc(SCCCN3CCN(c4cccc(Cl)c4)CC3)nc(O)c2c1C`, the IC50 turned out to be 986 nM in assay [5] and 299 nM in assay [3]. The molecule also showed a Selectivity in assay [4] of 0.3.
Taken in the same sequence, the figures for `COc1ccccc1N1CCN(CCCSc2nc(O)c3c(n2)sc2ccccc23)CC1` were 46 nM, 91 nM and 2.
Taken in the same sequence, the figures for `COc1ccccc1N1CCN(CCCSc2nc(O)c3c(C)c(C)sc3n2)CC1` were 24 nM, 40 nM and 2.
Consider `NCCc1c[nH]c2ccc(O)cc12`, for which the inhibition in assay [1] is below 50%.
In the case of `O=c1[nH]c(SCCCN2CCN(c3ccccc3Cl)CC2)nc2sc3c(c12)CCCC3`, the concentration for half-maximal inhibition (IC50) in assay [5] came out at 943 nM.
As for `COc1ccccc1N1CCN(CCCSc2nc3sc(C)c(C)c3c(=O)n2Nc2ccccc2)CC1`, the half-maximal inhibitory concentration (IC50) in assay [5] came out at 497 nM; in assay [3], 32 nM. In assay [4], this molecule came in with a Selectivity of 0.06.
In the same order, the values of `Oc1nc(SCCCN2CCN(c3ncccn3)CC2)nc2sc3c(c12)CCCC3` are 505 nM, 1814 nM and 3.5.
The molecule `Cc1sc2nc(SCCCN3CCN(c4cccc5ccccc45)CC3)[nH]c(=O)c2c1C` had an IC50 in assay [5] of 355 nM.
With `COc1ccccc1N1CCN(CCCSc2nc(O)c3c4c(sc3n2)CCCC4)CC1`, the concentration for half-maximal inhibition (IC50) in assay [3] was found to be 38 nM. The Selectivity in assay [4] was determined as 0.6.
Regarding `COc1ccccc1N1CCN(CCCSc2nc3sc(C)c(C)c3c(=O)n2C)CC1`, the IC50 in assay [5] stood at 3 nM; in assay [3] it was 27 nM. Further, the Selectivity in assay [4] worked out at 9.
In the same order, the values of `Cc1sc2nc(SCCCN3CCN(c4ncccn4)CC3)n(C)c(=O)c2c1C` are 65 nM, 2030 nM and 31.
Taken in the same sequence, the figures for `COc1ccccc1N1CCN(CCCSc2nc3sc4c(c3c(=O)n2N)CCCC4)CC1` were 1.3 nM, 39 nM and 30.
Take `Cc1sc2nc(SCCCN3CCN(c4ccc(Cl)cc4)CC3)nc(O)c2c1C`: the inhibition in assay [1] and in assay [2] was below 50% each time.
Molecule `Cc1sc2nc(SCCCN3CCN(c4ccccc4Cl)CC3)nc(O)c2c1C` showed an IC50 in assay [3] of 161 nM. Also, the Selectivity in assay [4] amounted to 0.35.
Molecule `Cc1sc2nc(SCCCN3CCN(c4ccccc4Cl)CC3)[nH]c(=O)c2c1C` gave an IC50 in assay [5] of 460 nM.
Consider `COc1ccccc1N1CCN(CCCSc2nc3sc4c(c3c(=O)n2C)CCCC4)CC1`, for which the IC50 in assay [5] was 7 nM; in assay [3], 64 nM. Also, the Selectivity in assay [4] was 9.
Molecule `Oc1nc(SCCCN2CCN(c3cccc4ccccc34)CC2)nc2sc3c(c12)CCCC3` showed a concentration for half-maximal inhibition (IC50) in assay [3] of 445 nM. The molecule further registered a Selectivity in assay [4] of 1.
`COc1ccccc1N1CCN(CCCSc2nc(O)c3cc(-c4ccccc4)sc3n2)CC1`: the IC50 in assay [5] was determined as 386 nM; in assay [3], 224 nM. The Selectivity in assay [4] worked out at 0.6.
Take `COc1ccccc1N1CCN(CCCn2c(SC)nc3sc4c(c3c2=O)CCCC4)CC1`: the figures for the IC50 in assay [5] and in assay [3] were 511 nM and 95 nM, respectively. Also, in assay [4], the Selectivity is 0.2.
Regarding `COc1ccccc1N1CCN(CCCSc2nc3sc4c(c3c(=O)[nH]2)CCCC4)CC1`, the IC50 in assay [5] was determined as 59 nM.
On the same count and under the same terms, to `O=c1[nH]c(SCCCN2CCN(c3cccc4ccccc34)CC2)nc2sc3c(c12)CCCC3` belongs 371 nM.
`Oc1nc(SCCCN2CCN(c3ccccc3Cl)CC2)nc2sc3c(c12)CCCC3` returned a half-inhibitory concentration (IC50) in assay [3] of 168 nM. This molecule also returned a Selectivity in assay [4] of 0.2.
In the same order, the values of `Cc1sc2nc(SCCCN3CCN(c4cccc5ccccc45)CC3)nc(O)c2c1C` are 886 nM and 2.5.
Taken in the same sequence, the figures for `Oc1nc(SCCCN2CCN(c3cccc4ccccc34)CC2)nc2sc(-c3ccccc3)cc12` were 2454 nM and 1.
For the molecule `COc1ccccc1N1CCN(CCCSc2nc3ccccc3c(=O)n2N)CC1`, the 50% inhibitory concentration (IC50) in assay [5] stood at 0.5 nM; in assay [3], 4 nM. The Selectivity in assay [4] came out at 8.
Taken in the same sequence, the figures for `Cc1sc2nc(SCCCN3CCN(c4ccccc4)CC3)n(N)c(=O)c2c1C` were 3.3 nM, 43 nM and 13.
In assay [3], `COc1ccccc1N1CCN(CCSc2nc(O)c3c4c(sc3n2)CCCC4)CC1` registered an IC50 of 20 nM. The molecule further had a Selectivity in assay [4] of 0.2.
In assay [5], `COc1ccccc1N1CCN(CCSc2nc3sc4c(c3c(=O)[nH]2)CCCC4)CC1` displayed an IC50 of 97 nM.
Same read-out and setting: the result for `O=c1[nH]c(SCCCN2CCN(c3cccc4ccccc34)CC2)nc2sc(-c3ccccc3)cc12` reads 2010 nM.
As for `Cc1sc2[nH]c(=S)n(N)c(=O)c2c1C`, in assay [3], the 50% inhibitory concentration (IC50) was above 10000 nM. Besides, the inhibition in assay [2] was below 50%.
Regarding `COc1ccccc1N1CCN(CCCOc2nc(SC)nc3sc4c(c23)CCCC4)CC1`, the IC50 turned out to be 1420 nM in assay [5] and 75 nM in assay [3]. For the same molecule, the Selectivity in assay [4] was found to be 0.05.
In turn, `Cc1ccc(N(CC2=NCCN2)c2cccc(O)c2)cc1` had an inhibition in assay [2] below 50%.
`Cc1sc2nc(SCCCN3CCN(c4ncccn4)CC3)[nH]c(=O)c2c1C` had a 50% inhibitory concentration (IC50) in assay [5] of 226 nM.
With `COc1ccccc1N1CCN(CCCSc2nc3sccc3c(=O)n2N)CC1`, the results for the half-inhibitory concentration (IC50) in assay [5] and in assay [3] were 1.2 nM and 2.9 nM, respectively. Further, the Selectivity in assay [4] was found to be 2.
On to `COc1ccccc1N1CCN(CCc2nn3c(=O)c4c(C)c(C)sc4nc3s2)CC1`, for which the half-maximal inhibitory concentration (IC50) came to 42 nM in assay [5] and 125 nM in assay [3]. In addition, in assay [4], the Selectivity came out at 3.
